In series [1] the target is D(1A) dopamine receptor (Homo sapiens) (UniProt P21728). Put plainly: Antagonist activity at Gs-coupled D1 receptor (unknown origin) expressed in HEK293T cells assessed as reduction in histamine-induced inhibition of forskolin-stimulated cAMP accumulation preincubated for 10 to 15 followed by histamine addition for 10 mins and subsequent forskolin-stimulation by Glo-sensor assay. In kind it is functional, cell-based.

Series [2] concerns the target T1, Histamine H2 receptor (Homo sapiens, UniProt P25021). Put plainly: Agonist activity at recombinant human Gs-coupled H2 receptor expressed in HEK293T cells assessed as inhibition of forskolin-stimulated cAMP accumulation at 10 uM preincubated for 10 to 15 followed by forskolin-stimulation by Glo-sensor assay relative to control. The format is functional, cell-based. More on the design: scale not given: the % may be the effect or the level left. The procedure, abridged: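 HEK293T cells were transiently co-transfected with GloSensor-22F cAMP plasmid and human H2R plasmid, then held 15–18 h at 37 °C in 5% CO2. Cells were loaded with sodium luciferin (1 mg/ml) for 90 min. Agonist mode used 10 µM compound, with luminescence read directly after 10–15 min. Screening was in triplicate, scored as ≥50% change versus control.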
(In general: cAMP levels reflect the balance of adenylyl cyclase and phosphodiesterase activity.)

Series [3] has as its target T2, D(4) dopamine receptor (Homo sapiens) (UniProt P21917).
T2 sequence (whole entry): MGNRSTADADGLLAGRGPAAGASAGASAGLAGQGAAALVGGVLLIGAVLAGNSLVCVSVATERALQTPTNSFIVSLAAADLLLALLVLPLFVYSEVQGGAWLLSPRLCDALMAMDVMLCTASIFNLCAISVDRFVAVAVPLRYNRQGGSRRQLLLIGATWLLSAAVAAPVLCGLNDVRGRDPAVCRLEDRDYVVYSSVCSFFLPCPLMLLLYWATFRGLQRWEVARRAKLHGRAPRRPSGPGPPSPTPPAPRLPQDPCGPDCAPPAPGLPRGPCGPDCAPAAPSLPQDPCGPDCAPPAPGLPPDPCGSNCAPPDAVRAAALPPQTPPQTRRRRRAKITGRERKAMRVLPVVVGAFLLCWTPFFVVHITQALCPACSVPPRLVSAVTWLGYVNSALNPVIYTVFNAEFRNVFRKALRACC
Briefly: Agonist activity at D4 receptor (unknown origin).

The nature of series [4]: Apparent clearance in C57BL/6J mouse serum at 20 mg/kg, po by LC-MS/MS analysis. The format is ADME, organism-based. An outline of the steps: (§1)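 Male C57BL/6J mice (6-8 weeks, 20 ± 5 g) fasted overnight (12-16 h) got a single 20 mg/kg oral dose as 2.5 mg/mL suspension in 1% w/v gum acacia; n=5 per time point. Serum and brain (PBS homogenate 1:6 w/v) sampled up to 24 h. Parent and demethylated metabolite quantified by LC-MS/MS after liquid-liquid extraction (C18, MRM, phenacetin internal standard; linear 0.25-200 ng/mL). Two-compartment open model fit.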

In series [5] the test system is Mus musculus. Briefly: Anti-obesity activity in high fat diet-induced obese C57BL/6J mouse model assessed as change in blood total cholesterol level at 10 to 20 mg/kg, po measured after 6 weeks. The format is functional, organism-based. An outline of the steps:
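At the end of treatment (six weeks HFD, four weeks db/db), mice euthanized with avertin 350 mg/kg. Blood taken by cardiac puncture into 3.8% sodium citrate. Plasma separated at 4000 rpm and stored at -80 °C. TG, TC, HDLc and LDLc measured on a bio-analyzer.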

A short description of series [6]: Toxicity in lean C57BL/6J mouse assessed as effect on cumulative food intake at 20 mg/kg, po. In kind it is organism-based. The settings on record: in vivo. The procedure, abridged:
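Lean male C57BL/6J mice fasted 12 h (8 am-8 pm, water available), singly housed, given 20 mg/kg orally in 5% gum acacia/saline or vehicle. Cumulative food intake measured over 4 h night phase (9 pm-1 am) starting 30 min after dosing.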

Series [7] concerns the target T1, Histamine H2 receptor. Briefly: Agonist activity at recombinant human Gs-coupled H2 receptor expressed in HEK293T cells assessed as inhibition of forskolin-stimulated cAMP accumulation preincubated for 10 to 15 followed by forskolin-stimulation by Glo-sensor assay. The format is functional, cell-based.
Series [8] deals with Histamine H1 receptor (Homo sapiens) (UniProt P35367). Put plainly: Agonist activity at H1R (unknown origin) expressed in HEK293 cells harboring luc2P/NFAT-RE plasmid at 10 uM after 6 to 8 hrs by luciferase reporter gene assay. The format is cell-based. The procedure, abridged: (§2)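 NFAT-RE luciferase assay in HEK293T cells transiently co-transfected with luc2P/NFAT-RE plasmid and receptor plasmid. Cells plated in DMEM and incubated overnight at 37 °C, 5% CO₂. Compounds and reference ligands applied for 6-8 h. Luciferase read after adding Bright-Glo substrate (1 mg/ml final).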

The target of series [9] is Kappa-type opioid receptor (Homo sapiens) (UniProt P41145). Put plainly: Agonist activity at Gi-coupled KOR (unknown origin) expressed in HEK293T cells assessed as inhibition of forskolin-stimulated cAMP accumulation preincubated for 10 to 15 followed by forskolin-stimulation by Glo-sensor assay. The format is functional, cell-based.
Series [10] deals with Histamine H1 receptor (Homo sapiens) (UniProt P35367). Briefly: Antagonist activity at H1R (unknown origin) expressed in HEK293 cells harboring luc2P/NFAT-RE plasmid at 10 uM after 6 to 8 hrs by luciferase reporter gene assay. In kind it is cell-based. The procedure, abridged: as §2
For orientation: In a reporter assay the amount or activity of a reporter protein is the signal.

For series [11], the system named is Mus musculus. Briefly: Anorexic effect in 12 hrs fasted db/db-induced obese C57BL/6J mouse model assessed as reduction in cumulative food intake at 20 mg/kg, po pretreated for 30 mins followed by food addition measured after 4 hrs relative to control. In kind it is functional. Further details: scale not given: the % may be the effect or the level left. An outline of the steps: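 Mice starved 12 h (8:00 am to 8:00 pm) with water available, then housed singly. Compound given orally in 5% gum acacia in normal saline; vehicle group received the same. Cumulative food intake measured over 4 h of the night phase (9:00 pm to 1:00 am), starting 30 min after dosing. Antagonism arms: imitet 5 mg/kg i.p. 30 min before compound, or α-methyl-DL-histidine 20 mg/kg i.p. 2 h before.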

In series [12] the target is Histamine H4 receptor (Homo sapiens) (UniProt Q9H3N8). Put plainly: Agonist activity at recombinant human Gi-coupled H4 receptor expressed in HEK293T cells assessed as inhibition of forskolin-stimulated cAMP accumulation at 10 uM preincubated for 10 to 15 followed by forskolin-stimulation by Glo-sensor assay. The format is functional, cell-based.
Series [13] has as its target T2, D(4) dopamine receptor (Homo sapiens). Briefly: Antagonist activity at D4 receptor (unknown origin).
A short description of series [14]: Half life in C57BL/6J mouse brain at 20 mg/kg, po by LC-MS/MS analysis. In kind it is ADME, organism-based. An outline of the steps:
as §1

Series [15] deals with D(2) dopamine receptor (Homo sapiens) (UniProt P14416). Briefly: Antagonist activity at Gi-coupled D2 receptor (unknown origin) expressed in HEK293T cells assessed as reduction in […] inhibition of forskolin-stimulated cAMP accumulation preincubated for 10 to 15 followed by […] for 10 mins and subsequent forskolin-stimulation by Glo-sensor assay. The format is functional, cell-based.

Series [16] is described as follows: Apparent volume of distribution in C57BL/6J mouse brain at 20 mg/kg, po by LC-MS/MS analysis. In kind it is ADME, organism-based. The procedure, abridged:
as §1

Series [17] in a line: Ratio of AUClast in C57BL/6J mouse brain assessed as 4-(2-Amino-8-methyl-5,6,7,8-tetrahydroquinazolin-4-yl)phenol level to AUClast in C57BL/6J mouse brain. In kind it is ADME, tissue-based. The settings on record: in vivo. The procedure, abridged:
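Male C57BL/6J mice (6–8 weeks) were fasted 12–16 h, then given a single oral dose of 20 mg/kg as a 2.5 mg/mL suspension in 1% gum acacia/water (n=5 per time point). Serum and brain (homogenised 1:6 in PBS) were sampled up to 24 h. Parent and demethylated metabolite were measured by LC-MS/MS (range 0.25–200 ng/mL). AUC ran to the last observation.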

The structures appear in SMILES notation. The source made the active and inactive calls. The calls are words filed in the database; no cut-off is given here.

T1 sequence (P25021 whole entry): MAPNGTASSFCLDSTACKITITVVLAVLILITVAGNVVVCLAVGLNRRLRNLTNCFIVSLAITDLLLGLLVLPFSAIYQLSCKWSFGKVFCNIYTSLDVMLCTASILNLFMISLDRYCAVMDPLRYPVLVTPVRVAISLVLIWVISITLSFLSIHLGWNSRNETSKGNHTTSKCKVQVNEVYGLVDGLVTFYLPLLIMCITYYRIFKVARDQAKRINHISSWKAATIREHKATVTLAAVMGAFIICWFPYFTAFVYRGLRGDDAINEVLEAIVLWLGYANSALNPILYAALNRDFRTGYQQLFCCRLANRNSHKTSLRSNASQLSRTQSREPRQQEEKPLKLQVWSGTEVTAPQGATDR
Sequence of Histamine H1 receptor (Homo sapiens) (P35367 whole entry): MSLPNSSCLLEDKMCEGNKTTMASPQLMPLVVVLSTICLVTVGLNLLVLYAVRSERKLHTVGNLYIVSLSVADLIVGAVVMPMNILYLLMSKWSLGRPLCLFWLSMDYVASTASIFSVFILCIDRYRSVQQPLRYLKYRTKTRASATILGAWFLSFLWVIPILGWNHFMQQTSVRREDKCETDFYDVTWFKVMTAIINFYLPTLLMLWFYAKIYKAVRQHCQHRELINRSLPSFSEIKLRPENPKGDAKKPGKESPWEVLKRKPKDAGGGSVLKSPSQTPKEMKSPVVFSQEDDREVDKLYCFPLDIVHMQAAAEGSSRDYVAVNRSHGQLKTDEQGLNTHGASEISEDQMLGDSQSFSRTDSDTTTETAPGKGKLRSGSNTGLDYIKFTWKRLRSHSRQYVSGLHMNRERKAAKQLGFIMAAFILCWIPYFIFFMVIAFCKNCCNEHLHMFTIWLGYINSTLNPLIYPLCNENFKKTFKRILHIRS
Sequence of D(1A) dopamine receptor (Homo sapiens) (P21728 whole entry): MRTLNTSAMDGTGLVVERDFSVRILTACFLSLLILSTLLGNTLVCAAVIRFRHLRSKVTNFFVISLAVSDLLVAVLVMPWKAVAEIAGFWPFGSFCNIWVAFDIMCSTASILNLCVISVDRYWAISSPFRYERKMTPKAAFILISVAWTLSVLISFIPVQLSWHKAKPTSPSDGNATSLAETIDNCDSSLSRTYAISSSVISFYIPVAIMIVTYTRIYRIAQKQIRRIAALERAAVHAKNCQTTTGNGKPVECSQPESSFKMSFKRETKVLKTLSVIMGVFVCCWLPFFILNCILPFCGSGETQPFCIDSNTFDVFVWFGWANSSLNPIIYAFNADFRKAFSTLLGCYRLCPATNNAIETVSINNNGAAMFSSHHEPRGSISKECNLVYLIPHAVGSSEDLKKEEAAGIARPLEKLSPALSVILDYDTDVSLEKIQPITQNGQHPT
Sequence of D(2) dopamine receptor (Homo sapiens) (P14416 whole entry): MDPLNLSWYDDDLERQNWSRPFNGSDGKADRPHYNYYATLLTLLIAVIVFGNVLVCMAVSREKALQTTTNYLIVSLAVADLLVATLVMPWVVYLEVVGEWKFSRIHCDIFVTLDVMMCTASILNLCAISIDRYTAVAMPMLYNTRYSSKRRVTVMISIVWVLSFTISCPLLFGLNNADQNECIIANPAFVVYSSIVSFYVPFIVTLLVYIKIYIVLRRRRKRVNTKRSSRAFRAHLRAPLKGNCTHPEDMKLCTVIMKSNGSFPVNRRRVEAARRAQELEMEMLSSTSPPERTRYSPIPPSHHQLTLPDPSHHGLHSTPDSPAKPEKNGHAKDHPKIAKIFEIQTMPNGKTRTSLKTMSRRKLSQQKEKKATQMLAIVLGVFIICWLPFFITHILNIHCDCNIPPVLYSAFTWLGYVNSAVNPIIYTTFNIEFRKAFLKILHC
Sequence of Histamine H4 receptor (Homo sapiens) (Q9H3N8 whole entry): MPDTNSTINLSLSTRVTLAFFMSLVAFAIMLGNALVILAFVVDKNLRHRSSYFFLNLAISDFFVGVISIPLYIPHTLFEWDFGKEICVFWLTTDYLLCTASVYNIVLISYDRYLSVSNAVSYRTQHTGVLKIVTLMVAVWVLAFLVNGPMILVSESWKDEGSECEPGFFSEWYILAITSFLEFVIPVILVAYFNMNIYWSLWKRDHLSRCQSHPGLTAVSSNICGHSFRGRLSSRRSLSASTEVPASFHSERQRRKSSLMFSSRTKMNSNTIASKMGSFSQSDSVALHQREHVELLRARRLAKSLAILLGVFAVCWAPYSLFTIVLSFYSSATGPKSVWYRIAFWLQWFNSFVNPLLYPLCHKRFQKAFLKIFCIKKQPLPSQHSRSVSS
Sequence of Kappa-type opioid receptor (Homo sapiens) (P41145 whole entry): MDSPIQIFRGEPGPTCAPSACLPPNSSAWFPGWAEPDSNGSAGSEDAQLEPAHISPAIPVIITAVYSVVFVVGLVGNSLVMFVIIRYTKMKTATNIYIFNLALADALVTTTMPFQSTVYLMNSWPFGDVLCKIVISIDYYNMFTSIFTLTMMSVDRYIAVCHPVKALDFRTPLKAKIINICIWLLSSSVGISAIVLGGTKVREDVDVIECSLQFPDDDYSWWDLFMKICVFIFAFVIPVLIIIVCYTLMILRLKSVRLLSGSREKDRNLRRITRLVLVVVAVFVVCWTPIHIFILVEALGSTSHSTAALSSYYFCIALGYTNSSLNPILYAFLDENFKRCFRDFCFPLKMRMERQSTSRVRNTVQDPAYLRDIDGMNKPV

In the case of `COc1ccc(-c2nc(N)nc3c2CCCC3C)cc1` (racemic), the inhibition entry in series [1], in [9], in series [10], in [13] and in [15] was “inactive” each time. In addition, the Activity on Histamine H2 receptor [2] was less than 50%; in series [6] it was “Non-Toxic”; in the series on Mus musculus [11], 33%. Moreover, the outcome (in series [3]; in the series with Mus musculus [5]; in series [8]; in [12]) was inactive. Besides, in series [4], the CL/F is 10.3 L/h/kg. Also, the EC50 result at Histamine H2 receptor [7] was “Not Active”. In addition, on Histamine H2 receptor [7], the INH is greater than 10 µM. This molecule also had a half-life in series [14] of 1.1 h. Further, the Vd/F in [16] came to 28.3 L/kg. Moreover, the “Ratio AUC” value in [17] stood at 32.4%.

The CL/F is the apparent clearance, not corrected for the fraction that reaches the circulation. What is called half-life is how long it takes for the measured level to halve. One may read the Vd/F as the volume of distribution divided by bioavailability.

(Values after ChEMBL document CHEMBL4393678, “Novel Tetrahydroquinazolinamines as Selective Histamine 3 Receptor Antagonists for the Treatment of Obesity” (J Med Chem, 2019).)
